Measured values pooled from the literature.
Target: Bone morphogenetic protein receptor type-1B (BMPR1B, Homo sapiens, UniProt O00238)

With CNC(=O)c1ccc(Nc2ncc(C(F)(F)F)c(NCc3nccnc3N(C)S(C)(=O)=O)n2)cc1 the remaining binding was 65% (cell-free assay; competition with immobilised ligand; 0.1 µM).
With Cc1cnc(NC2CCOCC2)nc1-n1cnc(C(=O)NC(CN)c2cc(F)cc(Cl)c2)c1 (stereo not shown) the remaining activity was 106% (enzyme activity; inhibitor; radiometric; 1 µM).
COc1cc(Cl)c(C(=O)N[C@@H](CN[C@H]2CC[C@@H](N)CC2)Cc2ccc(C#N)cc2)cc1-c1ccc(CN[C@H](C)c2ccc(C)cc2)o1 has a remaining activity of 101% (enzyme activity; inhibitor; 1 µM).
C[C@@H]1CCN(c2nccc(-c3cnn4ncccc34)n2)C1 has a remaining binding of 68% (binding; 1 µM).
O=C(Nc1cnn(-c2csc(C(=O)NC3COC3)c2)c1)Nc1ccccc1Cl gave a remaining activity of 109% (enzyme activity; inhibitor; 5 µM).
For Cc1ccc(NC(=O)c2ccc(C)c(C(F)(F)F)c2)cc1C#Cc1nn(C2CCC(O)CC2)c2ncnc(N)c12 (stereo not shown), the remaining signal was 18% (cell-free assay; 10 µM).
For CN1CC(Oc2cnc(C#N)cc2-c2ccn3nc(NC(=O)C4CC4)cc3c2)C1, the inhibition was -1% (enzyme activity; inhibitor; 1 µM).
Cc1ccc(C(=O)Nc2ccc(CN3CCN(C)CC3)c(C(F)(F)F)c2)cc1C#Cc1cnc2cccnn12 gave a remaining activity of 96% (enzyme activity; 23.5 nM).
With Cc1cc(NC(=O)c2cccc3cc(-c4cccc5[nH]nc(N)c45)ccc23)ccc1F the activity vs control was 100% (enzyme activity; inhibitor; 0.1 µM).
For CC(C)(O)[C@H]1CC[C@H](Nc2ccc3ncc(-c4cccc(C(F)(F)F)c4)n3n2)CC1, the remaining activity was 147% (enzyme activity; inhibitor; 1 µM).
With Cc1sc(C(=O)NC2COC2)cc1-n1cc(NC(=O)Nc2c(F)cccc2Cl)cn1 the remaining activity was 104% (enzyme activity; inhibitor; 10 µM).
With N#Cc1ccc(Nc2ccc3[nH]c(=O)[nH]c3c2)c(Cl)c1 the remaining binding was 100% (cell-free assay; competition with immobilised ligand; 1 µM).
With Nc1ncnc2occ(-c3ccc(NC(=O)Nc4cc(C(F)(F)F)ccc4F)cc3)c12 the remaining signal was 37% (cell-free assay; 20 µM).
